Values joined by “and” are separate entries in the source; they are usually repeats but may differ in a detail not shown here. Equal values may be shown once.
Test system: HEK-293T
Assay: Multiplex assay against HEK293T;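 as to Population Tubulin-Different-Phenotype (%): share of the cells with healthy nuclei that show this phenotype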
Type: toxicity, cell-based
Settings: human
Procedure, shortened: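 Live cells carried four stains from seeding: Hoechst33342, BioTracker Green Microtubule Cytoskeleton Dye, MitoTracker Red and Annexin V Alexa Fluor 680. They were imaged on a CQ1 microscope at 37°C and 5% CO2 after compound addition. Using CellPathfinder machine-learning gating, cells were split into Hoechst high-intensity objects or normal cells, normal cells into healthy, pyknosed or fragmented nuclei, and pyknosed cells into mitotic or apoptotic; tubulin, mitochondrial-mass and membrane-permeability phenotypes are per cents of healthy-nucleus cells.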

[1] = 12 h, 10 µM, compound concentration 10 uM, replicate 1
[2] = 12 h, 10 µM, compound concentration 10 uM, replicate 2
[3] = 24 h, 10 µM, compound concentration 10 uM, replicate 1
[4] = 24 h, 10 µM, compound concentration 10 uM, replicate 2
[5] = 48 h, 10 µM, compound concentration 10 uM, replicate 1
[6] = 48 h, 10 µM, compound concentration 10 uM, replicate 2
[7] = 12 h, 1 µM, compound concentration 1 uM, replicate 1
[8] = 12 h, 1 µM, compound concentration 1 uM, replicate 2
[9] = 24 h, 1 µM, compound concentration 1 uM, replicate 1
[10] = 24 h, 1 µM, compound concentration 1 uM, replicate 2
[11] = 48 h, 1 µM, compound concentration 1 uM, replicate 1
[12] = 48 h, 1 µM, compound concentration 1 uM, replicate 2

C#Cc1cccc(Nc2ncnc3cc(OCCOC)c(OCCOC)cc23)c1 [ERLOTINIB]
Population Apoptotic (%) [1]: 61% and 22% and 23%
Population Fragmented Nuclei (%) [1]: 11% and 22% and 20%
Population Healthy Nuclei (%) [1]: 23% and 55% and 63%
Population Hoechst High Intensity Objects (%) [1]: 14% and 12%
Population Membrane Permeable-Phenotype (%) [1]: 8% and 18% and 7%
Population Mitotic Cells (%) [1]: 38% and 77% and 76%
Population Normal (%) [1]: 85% and 87%
Total Cell Count [1]: 229 and 602 and 657
Population Fragmented Nuclei (%) [2]: 12% and 6% and 7%
Population Hoechst High Intensity Objects (%) [2]: 5% and 2%
Population Mitotic Cells (%) [2]: 49% and 88% and 94%
Population Normal (%) [2]: 94% and 97%
Population Fragmented Nuclei (%) [3]: 10% and 13% and 15%
Population Healthy Nuclei (%) [3]: 31% and 68% and 74%
Population Hoechst High Intensity Objects (%) [3]: 16% and 12% and 8%
Population Mitotic Cells (%) [3]: 29% and 68% and 78%
Population Normal (%) [3]: 83% and 87% and 91%
Total Cell Count [3]: 250 and 573 and 727
Population Healthy Nuclei (%) [4]: 38% and 82% and 70%
Population Hoechst High Intensity Objects (%) [4]: 2% and 3%
Population Normal (%) [4]: 97% and 96%
Population Apoptotic (%) [5]: 64%
Population Fragmented Nuclei (%) [5]: 20%
Population Healthy Nuclei (%) [5]: 22%
Population Hoechst High Intensity Objects (%) [5]: 20%
Population Membrane Permeable-Phenotype (%) [5]: 2%
Population Mitochondria Different-Phenotype (%) [5]: 88%
Population Mitotic Cells (%) [5]: 35%
Population Normal (%) [5]: 79%
Population Pyknosed Nuclei (%) [5]: 57%
Population Tubulin-Different-Phenotype (%) [5]: 91%
Total Cell Count [5]: 254
Population Apoptotic (%) [6]: 45%
Population Fragmented Nuclei (%) [6]: 4%
Population Healthy Nuclei (%) [6]: 56%
Population Hoechst High Intensity Objects (%) [6]: 5%
Population Membrane Permeable-Phenotype (%) [6]: 5%
Population Mitochondria Different-Phenotype (%) [6]: 81%
Population Mitotic Cells (%) [6]: 54%
Population Normal (%) [6]: 94%
Population Pyknosed Nuclei (%) [6]: 38%
Population Tubulin-Different-Phenotype (%) [6]: 97%
Total Cell Count [6]: 197

CC(C)NC(=O)N1CC[C@H](NC2=Nc3cc(F)ccc3N(CC(F)F)c3ccc(Cl)cc32)C1
Population Apoptotic (%) [7]: 42%
Population Fragmented Nuclei (%) [7]: 19%
Population Healthy Nuclei (%) [7]: 34%
Population Hoechst High Intensity Objects (%) [7]: 18%
Population Membrane Permeable-Phenotype (%) [7]: 4%
Population Mitochondria Different-Phenotype (%) [7]: 78%
Population Mitotic Cells (%) [7]: 57%
Population Normal (%) [7]: 81%
Population Pyknosed Nuclei (%) [7]: 46%
Population Tubulin-Different-Phenotype (%) [7]: 34%
Total Cell Count [7]: 170
Population Apoptotic (%) [8]: 8%
Population Fragmented Nuclei (%) [8]: 4%
Population Healthy Nuclei (%) [8]: 47%
Population Hoechst High Intensity Objects (%) [8]: 3%
Population Membrane Permeable-Phenotype (%) [8]: 13%
Population Mitochondria Different-Phenotype (%) [8]: 24%
Population Mitotic Cells (%) [8]: 91%
Population Normal (%) [8]: 96%
Population Pyknosed Nuclei (%) [8]: 47%
Population Tubulin-Different-Phenotype (%) [8]: 25%
Total Cell Count [8]: 304
Population Apoptotic (%) [1]: 53%
Population Fragmented Nuclei (%) [1]: 24%
Population Healthy Nuclei (%) [1]: 38%
Population Hoechst High Intensity Objects (%) [1]: 22%
Population Membrane Permeable-Phenotype (%) [1]: 4%
Population Mitochondria Different-Phenotype (%) [1]: 91%
Population Mitotic Cells (%) [1]: 46%
Population Normal (%) [1]: 77%
Population Pyknosed Nuclei (%) [1]: 37%
Population Tubulin-Different-Phenotype (%) [1]: 79%
Total Cell Count [1]: 163
Population Apoptotic (%) [2]: 20%
Population Fragmented Nuclei (%) [2]: 6%
Population Healthy Nuclei (%) [2]: 53%
Population Hoechst High Intensity Objects (%) [2]: 5%
Population Membrane Permeable-Phenotype (%) [2]: 10%
Population Mitochondria Different-Phenotype (%) [2]: 48%
Population Mitotic Cells (%) [2]: 79%
Population Normal (%) [2]: 94%
Population Pyknosed Nuclei (%) [2]: 40%
Population Tubulin-Different-Phenotype (%) [2]: 57%
Total Cell Count [2]: 170
Population Apoptotic (%) [9]: 37%
Population Fragmented Nuclei (%) [9]: 20%
Population Healthy Nuclei (%) [9]: 39%
Population Hoechst High Intensity Objects (%) [9]: 20%
Population Membrane Permeable-Phenotype (%) [9]: 0%
Population Mitochondria Different-Phenotype (%) [9]: 75%
Population Mitotic Cells (%) [9]: 62%
Population Normal (%) [9]: 79%
Population Pyknosed Nuclei (%) [9]: 39%
Population Tubulin-Different-Phenotype (%) [9]: 32%
Total Cell Count [9]: 178
Population Apoptotic (%) [10]: 15%
Population Fragmented Nuclei (%) [10]: 4%
Population Healthy Nuclei (%) [10]: 69%
Population Hoechst High Intensity Objects (%) [10]: 3%
Population Membrane Permeable-Phenotype (%) [10]: 8%
Population Mitochondria Different-Phenotype (%) [10]: 13%
Population Mitotic Cells (%) [10]: 84%
Population Normal (%) [10]: 96%
Population Pyknosed Nuclei (%) [10]: 25%
Population Tubulin-Different-Phenotype (%) [10]: 25%
Total Cell Count [10]: 367
Population Apoptotic (%) [3]: 58%
Population Fragmented Nuclei (%) [3]: 17%
Population Healthy Nuclei (%) [3]: 32%
Population Hoechst High Intensity Objects (%) [3]: 25%
Population Membrane Permeable-Phenotype (%) [3]: 0%
Population Mitochondria Different-Phenotype (%) [3]: 94%
Population Mitotic Cells (%) [3]: 41%
Population Normal (%) [3]: 74%
Population Pyknosed Nuclei (%) [3]: 50%
Population Tubulin-Different-Phenotype (%) [3]: 69%
Total Cell Count [3]: 161
Population Apoptotic (%) [4]: 37%
Population Fragmented Nuclei (%) [4]: 9%
Population Healthy Nuclei (%) [4]: 58%
Population Hoechst High Intensity Objects (%) [4]: 2%
Population Membrane Permeable-Phenotype (%) [4]: 6%
Population Mitochondria Different-Phenotype (%) [4]: 71%
Population Mitotic Cells (%) [4]: 62%
Population Normal (%) [4]: 97%
Population Pyknosed Nuclei (%) [4]: 32%
Population Tubulin-Different-Phenotype (%) [4]: 61%
Total Cell Count [4]: 169
Population Apoptotic (%) [11]: 48%
Population Fragmented Nuclei (%) [11]: 22%
Population Healthy Nuclei (%) [11]: 37%
Population Hoechst High Intensity Objects (%) [11]: 21%
Population Membrane Permeable-Phenotype (%) [11]: 0%
Population Mitochondria Different-Phenotype (%) [11]: 32%
Population Mitotic Cells (%) [11]: 51%
Population Normal (%) [11]: 78%
Population Pyknosed Nuclei (%) [11]: 40%
Population Tubulin-Different-Phenotype (%) [11]: 28%
Total Cell Count [11]: 189
Population Apoptotic (%) [12]: 17%
Population Fragmented Nuclei (%) [12]: 5%
Population Healthy Nuclei (%) [12]: 84%
Population Hoechst High Intensity Objects (%) [12]: 3%
Population Membrane Permeable-Phenotype (%) [12]: 4%
Population Mitochondria Different-Phenotype (%) [12]: 4%
Population Mitotic Cells (%) [12]: 82%
Population Normal (%) [12]: 96%
Population Pyknosed Nuclei (%) [12]: 10%
Population Tubulin-Different-Phenotype (%) [12]: 25%
Total Cell Count [12]: 580
Population Apoptotic (%) [5]: 70%
Population Fragmented Nuclei (%) [5]: 28%
Population Healthy Nuclei (%) [5]: 39%
Population Hoechst High Intensity Objects (%) [5]: 19%
Population Membrane Permeable-Phenotype (%) [5]: 8%
Population Mitochondria Different-Phenotype (%) [5]: 74%
Population Mitotic Cells (%) [5]: 29%
Population Normal (%) [5]: 80%
Population Pyknosed Nuclei (%) [5]: 32%
Population Tubulin-Different-Phenotype (%) [5]: 62%
Total Cell Count [5]: 181
Population Apoptotic (%) [6]: 48%
Population Fragmented Nuclei (%) [6]: 8%
Population Healthy Nuclei (%) [6]: 63%
Population Hoechst High Intensity Objects (%) [6]: 2%
Population Membrane Permeable-Phenotype (%) [6]: 5%
Population Mitochondria Different-Phenotype (%) [6]: 46%
Population Mitotic Cells (%) [6]: 51%
Population Normal (%) [6]: 97%
Population Pyknosed Nuclei (%) [6]: 28%
Population Tubulin-Different-Phenotype (%) [6]: 61%
Total Cell Count [6]: 219
